Source: ChEMBL document CHEMBL4680130, “Substituted 4-phenylthiazoles: Development of potent and selective A, A and dual A/A adenosine receptor antagonists” (Eur J Med Chem, 2020)

Experiments:
Adenosine receptor A1 [1] = molecular target: T1, Adenosine receptor A1 (Rattus norvegicus, UniProt P25099); test: Displacement of [3H]CCPA from adenosine receptor A1 in rat brain cortex membranes incubated for 90 mins by radioligand competition assay; type: cell membranes, Cell membrane
T1 sequence (P25099 whole entry): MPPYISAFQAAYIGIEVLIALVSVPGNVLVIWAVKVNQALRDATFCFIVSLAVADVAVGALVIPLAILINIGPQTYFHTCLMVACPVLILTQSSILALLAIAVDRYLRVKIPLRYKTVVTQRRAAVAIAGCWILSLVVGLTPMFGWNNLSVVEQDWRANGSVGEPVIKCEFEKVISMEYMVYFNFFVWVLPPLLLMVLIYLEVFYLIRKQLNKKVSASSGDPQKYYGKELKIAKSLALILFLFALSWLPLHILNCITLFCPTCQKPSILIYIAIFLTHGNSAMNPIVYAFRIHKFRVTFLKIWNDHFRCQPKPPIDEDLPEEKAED

[2] = molecular target: T2, Adenosine receptor A2b (Rattus norvegicus) (UniProt P29276); test: Displacement of [3H]PSB-603 from rat adenosine receptor A2B expressed in CHO cell membranes at 0.1 uM incubated for 75 mins by radioligand competition assay relative to control; conditions: Cell membrane
T2 sequence (whole entry): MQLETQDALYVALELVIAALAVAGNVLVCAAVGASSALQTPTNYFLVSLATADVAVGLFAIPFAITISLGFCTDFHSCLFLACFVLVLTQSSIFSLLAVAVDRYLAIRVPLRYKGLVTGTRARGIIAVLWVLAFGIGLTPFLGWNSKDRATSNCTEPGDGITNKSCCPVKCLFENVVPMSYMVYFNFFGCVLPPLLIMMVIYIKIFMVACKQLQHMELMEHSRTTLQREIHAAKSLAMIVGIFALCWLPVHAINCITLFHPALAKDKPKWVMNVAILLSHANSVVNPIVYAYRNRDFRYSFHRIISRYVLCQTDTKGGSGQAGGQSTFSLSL
How it was run: (§1)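 CHO membranes expressing human or rat A2B, [3H]PSB-603 0.3 nM. Nonspecific binding defined by 10 µM DPCPX. Preincubated 20 min with adenosine deaminase, then 75 min at rt in Tris-HCl pH 7.4 with 2.5% DMSO. Filters washed with ice-cold 50 mM Tris-HCl containing 0.1% BSA; scintillation counting.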

Adenosine receptor A1 [3] = molecular target: T1, Adenosine receptor A1; test: Displacement of [3H]DPCPX from rat brain cortical membrane A1AR in presence of 100 uM of GTP by scintillation counting analysis; type: cell membranes, Cortex, Cell membrane
[4] = molecular target: T3, Adenosine receptor A3 (Homo sapiens) (UniProt P0DMS8); test: Displacement of [3H]PSB-11 from human adenosine receptor A3 expressed in CHO cell membranes at 0.1 uM incubated for 60 mins by radioligand competition assay; conditions: Cell membrane, filed as antagonist, dose 0.1 µM
T3 sequence (whole entry): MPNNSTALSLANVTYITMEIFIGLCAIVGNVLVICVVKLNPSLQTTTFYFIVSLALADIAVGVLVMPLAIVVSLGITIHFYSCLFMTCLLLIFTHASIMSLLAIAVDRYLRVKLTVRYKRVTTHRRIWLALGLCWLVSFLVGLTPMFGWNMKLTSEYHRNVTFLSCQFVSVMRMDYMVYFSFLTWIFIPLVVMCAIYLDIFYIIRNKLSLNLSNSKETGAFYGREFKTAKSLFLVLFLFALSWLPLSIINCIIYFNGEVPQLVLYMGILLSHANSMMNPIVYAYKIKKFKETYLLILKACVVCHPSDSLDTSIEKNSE
How it was run: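 CHO membranes expressing human A3, [3H]PSB-11 0.5 nM. Nonspecific binding defined by 100 µM R-PIA. Adenosine deaminase preincubation 20 min, then 60 min at rt in 50 mM Tris-HCl pH 7.4 with 2.5% DMSO. Filtered on GF/B, scintillation counted.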

Adenosine receptor A3 = molecular target: T4, Adenosine receptor A3 (Rattus norvegicus, UniProt P28647); test: Displacement of [3H]NECA from rat adenosine receptor A3 expressed in CHO cell membranes incubated for 60 mins by radioligand competition assay; set-up: species or system Cell membrane
T4 sequence (P28647 whole entry): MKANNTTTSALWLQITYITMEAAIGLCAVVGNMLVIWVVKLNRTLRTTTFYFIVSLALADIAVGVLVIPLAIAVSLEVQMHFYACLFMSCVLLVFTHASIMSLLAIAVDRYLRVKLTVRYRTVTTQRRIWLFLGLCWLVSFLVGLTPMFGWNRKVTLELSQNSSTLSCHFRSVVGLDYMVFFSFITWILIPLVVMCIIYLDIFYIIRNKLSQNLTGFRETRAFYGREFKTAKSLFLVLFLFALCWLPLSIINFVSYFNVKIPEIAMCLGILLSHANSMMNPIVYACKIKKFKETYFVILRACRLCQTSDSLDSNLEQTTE

Adenosine receptor A2a = Adenosine receptor A2a (Rattus norvegicus, UniProt P30543); test: Displacement of [3H]MSX2 from adenosine receptor A2A in rat brain striatum membranes incubated for 30 mins by radioligand competition assay; type: cell membranes, Cell membrane
Chain of Adenosine receptor A2a (P30543 whole entry): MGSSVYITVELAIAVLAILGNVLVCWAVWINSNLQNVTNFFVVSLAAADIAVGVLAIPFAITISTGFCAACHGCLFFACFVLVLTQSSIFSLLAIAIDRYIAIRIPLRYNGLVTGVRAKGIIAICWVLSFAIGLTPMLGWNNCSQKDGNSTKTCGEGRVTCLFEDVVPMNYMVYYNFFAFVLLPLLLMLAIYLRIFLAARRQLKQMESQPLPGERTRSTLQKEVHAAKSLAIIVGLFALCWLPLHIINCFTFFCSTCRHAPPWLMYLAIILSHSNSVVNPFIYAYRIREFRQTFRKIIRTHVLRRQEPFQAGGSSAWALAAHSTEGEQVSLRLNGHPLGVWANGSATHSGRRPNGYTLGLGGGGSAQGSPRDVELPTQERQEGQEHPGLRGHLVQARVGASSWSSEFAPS

Adenosine receptor A1 [5] = molecular target: T1, Adenosine receptor A1; test: Displacement of [3H]CCPA from rat adenosine receptor A1 by radioligand competition assay
How it was run: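 A1 competition binding with [3H]CCPA, 0.5 nM. Membranes: CHO cells expressing human A1, or rat brain cortex. Membranes preincubated 20 min with adenosine deaminase (2 U/mL per mg protein). Incubation 90 min at rt in 50 mM Tris-HCl pH 7.4 with 2.5% final DMSO. Nonspecific binding defined by 10 µM 2-chloroadenosine. GF/B filtration, scintillation counting.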

Adenosine receptor A2b = molecular target: T5, Adenosine receptor A2b (Rattus norvegicus, UniProt P29276); test: Displacement of [3H]PSB-603 from rat adenosine receptor A2B expressed in CHO cell membranes incubated for 75 mins by radioligand competition assay; set-up: species or system Cell membrane; how it was run: as §1
T5 sequence (P29276 whole entry): T2 sequence (whole entry)

Adenosine receptor A1 [6] = molecular target: T1, Adenosine receptor A1; test: Displacement of [3H]DPCPX from rat adenosine receptor A1 by radioligand competition assay
How it was run: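 Rat brain cortical membranes, [3H]DPCPX 0.4 nM. Nonspecific binding defined by 10 μM DPCPX. Curves run with and without 100 μM GTP. Incubation 90 min at rt in 50 mM Tris-HCl pH 7.4, after 20 min adenosine deaminase preincubation. Filtration, then scintillation counting. GTP shift is the IC50 with GTP divided by the IC50 without GTP.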

Adenosine receptor A1 [7] = molecular target: T1, Adenosine receptor A1; test: Displacement of [3H]DPCPX from rat brain cortical membrane A1AR in absence of GTP by scintillation counting analysis; type: cell membranes, Cortex, Cell membrane
Adenosine receptor A1 [8] = molecular target: T6, Adenosine receptor A1 (Homo sapiens, UniProt P30542); test: Displacement of [3H]CCPA from human adenosine receptor A1 expressed in CHO cell membranes incubated for 90 mins by radioligand competition assay; set-up: species or system Cell membrane
T6 sequence (P30542 whole entry): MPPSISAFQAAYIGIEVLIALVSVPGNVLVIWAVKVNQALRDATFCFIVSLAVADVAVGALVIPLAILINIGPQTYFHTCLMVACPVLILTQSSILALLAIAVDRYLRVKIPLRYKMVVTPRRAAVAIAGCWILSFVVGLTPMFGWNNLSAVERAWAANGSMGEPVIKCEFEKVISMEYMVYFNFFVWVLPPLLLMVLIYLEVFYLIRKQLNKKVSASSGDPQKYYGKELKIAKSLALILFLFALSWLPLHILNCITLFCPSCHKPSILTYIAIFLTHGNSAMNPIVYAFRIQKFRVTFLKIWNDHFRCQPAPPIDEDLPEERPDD

Question: For `COc1ccc(C(=O)Nc2nc(-c3ccccc3)c(C(=O)c3ccc(C)cc3)s2)cc1`, which Ki (Adenosine receptor A1 [1]) is on record?
Answer: Its Ki is 0.529 nM.

Question: What about the inhibition [2] of the same molecule?
Answer: The inhibition was 7%.

Question: And the IC50 (Adenosine receptor A1 [3])?
Answer: Its IC50 is 0.0763 nM.

Question: And the inhibition [4]?
Answer: Its inhibition is 45%.

Question: And the Ki (Adenosine receptor A3)?
Answer: Its Ki is > 10000 nM.

Question: And the Ki (Adenosine receptor A2a)?
Answer: Its Ki is > 1000 nM.

Question: And the Ki (Adenosine receptor A1 [5])?
Answer: The Ki was 0.529 nM.

Question: And the Ki (Adenosine receptor A2b)?
Answer: The Ki was > 100 nM.

Question: And the Ki (Adenosine receptor A1 [6])?
Answer: Its Ki is 0.0709 nM.

Question: And the IC50 (Adenosine receptor A1 [7])?
Answer: Its IC50 is 0.0756 nM.

Question: What about the Ki (Adenosine receptor A1 [8]) of the same molecule?
Answer: The Ki was 9.69 nM.
